# Experimental data from PMC2878397 (Journal of natural products, 2010).
# Where two headings read alike, the source gives them in different places.
# What was measured:
# [1] = tested on: HT-29 human colon cancer cells; test: Cytotoxicity assay against HT-29 cells; type: cell-based; settings: for IC50: Homo sapiens, HT-29, 72 h, read-out: cytotoxicity ED50; for cytotoxicity ED50: HT-29 cells, three days incubation, SRB
# Procedure, shortened: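 Trypsinized HT-29 cells seeded in 96-well plates with test compound in DMSO; DMSO-only wells as negative control, paclitaxel as positive control. Incubated 3 days at 37 °C, 5% CO2. Cells fixed, held 30 min at room temperature, water-washed, air-dried overnight, then stained with sulforhodamine B. Dye released in tris-base buffer, absorbance read at 515 nm. Cytotoxicity calculated against negative control, reported as ED50 (μM).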
# NF-κB p50 = biological target: T1, NF-κB p50 (Homo sapiens, UniProt P19838); test: Enzyme-based ELISA NF-κB p50 assay; type: biochemical
# T1 sequence (P19838 1-433 limits assumed): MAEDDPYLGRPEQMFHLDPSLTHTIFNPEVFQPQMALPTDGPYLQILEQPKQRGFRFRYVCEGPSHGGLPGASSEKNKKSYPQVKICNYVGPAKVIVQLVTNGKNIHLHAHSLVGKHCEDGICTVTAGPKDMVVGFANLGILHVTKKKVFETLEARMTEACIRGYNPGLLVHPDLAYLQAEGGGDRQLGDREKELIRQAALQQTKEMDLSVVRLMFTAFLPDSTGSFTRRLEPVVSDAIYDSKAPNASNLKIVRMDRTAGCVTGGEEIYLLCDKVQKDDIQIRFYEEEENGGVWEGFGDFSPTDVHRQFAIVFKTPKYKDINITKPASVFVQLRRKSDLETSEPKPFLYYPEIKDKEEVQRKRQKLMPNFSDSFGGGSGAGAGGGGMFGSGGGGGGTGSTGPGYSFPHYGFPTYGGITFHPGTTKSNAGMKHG
# NF-κB p65 = NF-κB p65 (Homo sapiens, UniProt Q04206); test: Enzyme-based ELISA NF-κB p65 assay; type: biochemical
# NF-κB p65, sequence (Q04206 whole entry, one chain of several): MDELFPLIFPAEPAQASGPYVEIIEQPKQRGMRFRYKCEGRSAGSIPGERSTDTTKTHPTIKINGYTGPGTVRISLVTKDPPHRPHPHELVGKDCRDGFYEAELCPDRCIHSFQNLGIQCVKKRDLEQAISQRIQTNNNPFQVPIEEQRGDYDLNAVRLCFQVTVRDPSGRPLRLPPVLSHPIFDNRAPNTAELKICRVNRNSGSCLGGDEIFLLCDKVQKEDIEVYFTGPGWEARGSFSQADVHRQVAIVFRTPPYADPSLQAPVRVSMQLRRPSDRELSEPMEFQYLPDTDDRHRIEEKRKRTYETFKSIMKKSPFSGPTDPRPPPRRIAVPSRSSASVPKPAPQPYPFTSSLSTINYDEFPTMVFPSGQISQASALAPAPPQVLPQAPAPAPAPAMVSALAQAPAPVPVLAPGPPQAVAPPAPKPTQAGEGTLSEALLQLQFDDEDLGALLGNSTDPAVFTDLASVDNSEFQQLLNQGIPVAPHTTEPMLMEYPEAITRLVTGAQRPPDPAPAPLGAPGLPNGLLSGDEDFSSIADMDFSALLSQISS
# 9KB = 9KB in vitro test system; cited from earlier work
# 9PS = 9PS in vitro test system; cited from earlier work
# P388 leukemia cells = settings: cited from earlier work
Molecule,IC50 (NF-κB p50) [µM],IC50 (NF-κB p65) [µM],cytotoxicity ED50 [1] [µM],further results
"C=C(C)c1cc2c(=O)c3c(O)c(CC=C(C)C)c(O)cc3oc2c2c1C(=O)C(O)=C(CC=C(C)C)C2=O [Compound 3, 4,8,10-trihydroxy-5-isopropenyl-2,9-bis(3-methyl-2-butenyl)-7-benzo[c]xanthen-2,4,7-trione]",,,>10,
"3-hydroxy-4,3′,5′-trimethoxy-trans-stilbene [Compound 9]",,,8.7,"IC50 (NF-κB p50; read-out: NF-κB p50 inhibition IC50, HeLa nuclear extract, ELISA): > 10 µM; IC50 (NF-κB p65; read-out: NF-κB p65 inhibition IC50, HeLa nuclear extract, ELISA): > 10 µM; cytotoxicity ED50 (9KB): 0.01 µg/mL; cytotoxicity ED50 (9PS): 0.1 µg/mL"
COc1cc(O)c2c(=O)c3cc4c5c(c(O)cc(O)c5c3oc2c1)OC4(C)C [artonin K],,,,IC50 [1]: > 10 µM
CC(C)=CCc1c(-c2cc(O)c(O)cc2O)oc2c3c(cc(O)c2c1=O)OC(C)(C)C=C3 [artonin E],,,,cytotoxicity ED50 (P388 leukemia cells): 0.06 µg/mL
"C=C(C)[C@H]1Cc2c(oc3c(CC=C(C)C)c(O)c(CC=C(C)C)c(O)c3c2=O)-c2c(O)cc(O)c(O)c21 [Compound 1, (5R)-5,6-dihydro-1,3,4,8,10-pentahydroxy-5-isopropenyl-9,11-bis(3-methyl-2-butenyl)-7H-benzo[c]xanthen-7-one]",2,> 10,,

# Continued, in another order:
IC50 (NF-κB p50) [µM],IC50 (NF-κB p65) [µM],Molecule,cytotoxicity ED50 [1] [µM],further results
> 10,> 10,"CC1(C)C=Cc2cc3c(cc2O1)Oc1cc(O)ccc1C(O)=C3 [Compound 5, 2,2-dimethyl-2H-benzo{6,7-oxepino[3,2-g]}chromene-7,10-diol]",,IC50 [1]: 10.7 µM
> 10,> 10,"CC1(C)C=Cc2c(cc(O)c3c(=O)c4c(oc23)-c2c(O)cc(O)c3c2C(C4)C(C)(C)O3)O1 (stereo not shown) [Compound 8, cycloartobiloxanthone]",,
3.7,2.3,"C=C(C)[C@H]1Cc2c(oc3c4c(cc(O)c3c2=O)OC(C)(C)C=C4)-c2c(O)cc(O)c(O)c21 [Compound 7, artobiloxanthone]",>10,
> 10,> 10,"C=C(C)[C@H]1Cc2c(oc3cc(O)c(CC=C(C)C)c(O)c3c2=O)C2=C1C(=O)C(O)=C(CC=C(C)C)C2=O [Compound 6, artonin O]",,
> 10,> 10,"CC(C)=CCc1c(O)c(CC=C(C)C)c2oc3c(c(=O)c2c1O)C(C=C(C)C)Oc1cc(O)c(O)cc1-3 (stereo not shown) [Compound 4, 2,3,8,10-tetrahydroxy-6-(2-methylpropenyl)-9,11-bis(3-methyl-2-butenyl)-6H[1]benzopyrano[4,3-b]benzopyran-7-one]",,
